Measurements as given in ChEMBL document CHEMBL1157468, “Design, synthesis, and testing of non-nephrotoxic desazadesferrithiocin polyether analogues” (J Med Chem, 2008).

What was measured:
[1] = system: Rattus norvegicus; assay: Toxicity in non-iron-overloaded Sprague-Dawley rat assessed as survival at 75 umol/kg/day, po after 28 days by non-renal perfusion protocol; assay type: organism-based; settings: in vivo, 672 h
In short: (§1)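 Male Sprague–Dawley rats with normal iron stores, unfasted, received oral gavage once daily in the afternoon for 28 days, six per group, with age-matched untreated controls. Euthanasia was 24 h after the last dose. Survival was recorded over the dosing period, and kidney and bone marrow were examined histopathologically.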

[2] = system: Kidney; assay: Biodistribution in Sprague-Dawley rat kidney assessed per gram tissue wet weight at 300 umol/kg, po after 1 hr; assay type: ADME, organism-based; settings: in vivo
In short: (§2)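 Male Sprague–Dawley rats (250–350 g) got one 300 µmol/kg dose, po or sc. Vehicle was water or the monosodium salt (free acid plus 1 equiv NaOH). Three rats per time point were euthanized by CO2 at 1, 2 or 4 h. Plasma came from citrated cardiac blood; liver, kidney, heart and pancreas were removed. Drug levels were measured by HPLC with UV detection at 310 nm against linear calibration curves (detection limit 0.25 µM).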

[3] = system: Kidney; assay: Biodistribution in Sprague-Dawley rat kidney assessed per gram tissue wet weight at 300 umol/kg, po after 4 hrs; assay type: ADME, organism-based; settings: in vivo; in short: as §2
[4] = system: Pancreas; assay: Biodistribution in Sprague-Dawley rat pancreas assessed per gram tissue wet weight at 300 umol/kg, po after 2 hrs; assay type: ADME, organism-based; settings: in vivo; in short: as §2
[5] = system: Rattus norvegicus; assay: Toxicity in iron-overloaded Sprague-Dawley rat assessed as survival at 150 umol/kg/day, po after 28 days by non-renal perfusion protocol; assay type: organism-based; settings: in vivo, 672 h
In short: (§3)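 Male Sprague–Dawley rats were iron-loaded with ip iron dextran, 105 mg/kg/dose × 4 over two weeks, then given two weeks to equilibrate (about 350 mg Fe/kg). They received oral gavage once daily for 28 days in the afternoon, unfasted, six per group, with age-matched controls. Euthanasia was 24 h after the last dose. Survival was recorded, and kidney and bone marrow were sent for histopathology.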

[6] = system: Liver; assay: Biodistribution in Sprague-Dawley rat liver assessed per gram tissue wet weight at 300 umol/kg, sc after 2 hrs; assay type: ADME, organism-based; settings: in vivo
[7] = system: Plasma; assay: Biodistribution in Sprague-Dawley rat plasma at 300 umol/kg, sc after 4 hrs; assay type: ADME, organism-based; settings: in vivo
[8] = system: Plasma; assay: Biodistribution in Sprague-Dawley rat plasma at 300 umol/kg, po after 2 hrs; assay type: ADME, organism-based; settings: in vivo; in short: as §2
[9] = system: Rattus norvegicus; assay: Iron-clearing efficiency in non-iron-overloaded Sprague-Dawley rat at 50 umol/kg, po after 24 hrs relative to control; assay type: functional
In short: (§4)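 Male Sprague–Dawley rats (400–450 g), not iron-loaded and bile duct-cannulated, got one dose of 50, 150 or 300 µmol/kg po, or 300 µmol/kg sc. Vehicle was water or the monosodium salt. Bile was collected every 3 h for 24 h and urine at 24 h. Iron was measured by atomic absorption. Efficiency was treated minus control iron excretion, divided by theoretical output (2:1 ligand:iron), as a percent; mean ± SEM.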

[10] = system: Liver; assay: Biodistribution in Sprague-Dawley rat liver assessed per gram tissue wet weight at 300 umol/kg, sc after 4 hrs; assay type: ADME, organism-based; settings: in vivo
[11] = system: Kidney; assay: Biodistribution in Sprague-Dawley rat kidney assessed per gram tissue wet weight at 300 umol/kg, sc after 4 hrs; assay type: ADME, organism-based; settings: in vivo
[12] = system: Rattus norvegicus; assay: Toxicity in iron-overloaded Sprague-Dawley rat assessed as survival at 300 umol/kg/day, po after 28 days by non-renal perfusion protocol; assay type: organism-based; settings: in vivo, 672 h; in short: as §3
[13] = system: Rattus norvegicus; assay: Iron-clearing efficiency in non-iron-overloaded Sprague-Dawley rat bile assessed as iron excretion at 300 umol/kg, po; assay type: functional; in short: as §4
[14] = system: Rattus norvegicus; assay: Iron-clearing efficiency in non-iron-overloaded Sprague-Dawley rat at 300 umol/kg, sc after 24 hrs relative to control; assay type: functional; in short: as §4
[15] = system: Rattus norvegicus; assay: Nephrotoxicity in Sprague-Dawley rat assessed as heavy vacuolized renal tubules at […] for 7 days by renal perfusion studies; assay type: toxicity, organism-based; settings: in vivo, 168 h, in the assay text read “237 umol/kg” for “273 umol/kg”
In short: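 Male Sprague–Dawley rats (200–250 g), fasted overnight, got 237 µmol/kg/dose po twice daily (474 µmol/kg/day) for 7 days and were fed about 3 h post-drug. Untreated age-matched rats were controls. One day post-drug, under pentobarbital, kidneys were perfusion-fixed with glutaraldehyde in Tyrode's buffer and embedded in TAAB. 500 nm sections were stained with toluidine blue and examined by light microscopy at 400×.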

[16] = system: Liver; assay: Biodistribution in Sprague-Dawley rat liver assessed per gram tissue wet weight at 300 umol/kg, sc after 1 hr; assay type: ADME, organism-based; settings: in vivo
[17] = system: Sapajus apella; assay: Iron-clearing efficiency in iron-overloaded Cebus apella at 150 umol/kg, po after 2 days relative to control; assay type: functional
In short: (§5)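 Monkeys (Cebus apella, 3.5–4 kg) were iron-loaded to about 500 mg Fe/kg with iv iron dextran and rested at least 60 days. They then got one 150 µmol/kg dose, po or sc. Feces and urine were collected every 24 h from 4 days before to 5 days after dosing, and iron was measured by flame atomic absorption. Efficiency was the 2-day post-drug iron minus the 4-day pre-drug baseline, divided by theoretical output (2:1 ligand:iron); mean ± SEM.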

[18] = system: Heart; assay: Biodistribution in Sprague-Dawley rat heart assessed per gram tissue wet weight at 300 umol/kg, sc after 2 hrs; assay type: ADME, organism-based; settings: in vivo
[19] = system: Plasma; assay: Biodistribution in Sprague-Dawley rat plasma at 300 umol/kg, po after 1 hr; assay type: ADME, organism-based; settings: in vivo; in short: as §2
[20] = system: Pancreas; assay: Biodistribution in Sprague-Dawley rat pancreas assessed per gram tissue wet weight at 300 umol/kg, sc after 1 hr; assay type: ADME, organism-based; settings: in vivo
[21] = system: Sapajus apella; assay: Iron-clearing efficiency in iron-overloaded Cebus apella at 150 umol/kg, sc after 2 days relative to control; assay type: functional; in short: as §5
[22] = system: Pancreas; assay: Biodistribution in Sprague-Dawley rat pancreas assessed per gram tissue wet weight at 300 umol/kg, sc after 4 hrs; assay type: ADME, organism-based; settings: in vivo
[23] = system: Liver; assay: Biodistribution in Sprague-Dawley rat liver assessed per gram tissue wet weight at 300 umol/kg, po after 2 hrs; assay type: ADME, organism-based; settings: in vivo; in short: as §2
[24] = system: Plasma; assay: Biodistribution in Sprague-Dawley rat plasma at 300 umol/kg, sc after 2 hrs; assay type: ADME, organism-based; settings: in vivo
[25] = system: Pancreas; assay: Biodistribution in Sprague-Dawley rat pancreas assessed per gram tissue wet weight at 300 umol/kg, po after 1 hr; assay type: ADME, organism-based; settings: in vivo; in short: as §2
[26] = system: Heart; assay: Biodistribution in Sprague-Dawley rat heart assessed per gram tissue wet weight at 300 umol/kg, sc after 1 hr; assay type: ADME, organism-based; settings: in vivo
[27] = system: Kidney; assay: Biodistribution in Sprague-Dawley rat kidney assessed per gram tissue wet weight at 300 umol/kg, sc after 2 hrs; assay type: ADME, organism-based; settings: in vivo
[28] = system: Pancreas; assay: Biodistribution in Sprague-Dawley rat pancreas assessed per gram tissue wet weight at 300 umol/kg, sc after 2 hrs; assay type: ADME, organism-based; settings: in vivo
[29] = system: Heart; assay: Biodistribution in Sprague-Dawley rat heart assessed per gram tissue wet weight at 300 umol/kg, po after 2 hrs; assay type: ADME, organism-based; settings: in vivo; in short: as §2
[30] = system: Rattus norvegicus; assay: Toxicity in non-iron-overloaded Sprague-Dawley rat assessed as survival at 300 umol/kg/day, po after 28 days by non-renal perfusion protocol; assay type: organism-based; settings: in vivo, 672 h; in short: as §1
[31] = system: Plasma; assay: Biodistribution in Sprague-Dawley rat plasma at 300 umol/kg, sc after 1 hr; assay type: ADME, organism-based; settings: in vivo
[32] = system: Kidney; assay: Biodistribution in Sprague-Dawley rat kidney assessed per gram tissue wet weight at 300 umol/kg, po after 2 hrs; assay type: ADME, organism-based; settings: in vivo; in short: as §2
[33] = system: Rattus norvegicus; assay: Iron-clearing efficiency in non-iron-overloaded Sprague-Dawley rat bile assessed as iron excretion at 150 umol/kg, po; assay type: functional; in short: as §4
[34] = system: Rattus norvegicus; assay: Toxicity in non-iron-overloaded Sprague-Dawley rat assessed as survival at 150 umol/kg/day, po after 28 days by non-renal perfusion protocol; assay type: organism-based; settings: in vivo, 672 h; in short: as §1
[35] = system: Liver; assay: Biodistribution in Sprague-Dawley rat liver assessed per gram tissue wet weight at 300 umol/kg, po after 1 hr; assay type: ADME, organism-based; settings: in vivo; in short: as §2
[36] = system: Liver; assay: Biodistribution in Sprague-Dawley rat liver assessed per gram tissue wet weight at 300 umol/kg, po after 4 hrs; assay type: ADME, organism-based; settings: in vivo; in short: as §2
[37] = system: Heart; assay: Biodistribution in Sprague-Dawley rat heart assessed per gram tissue wet weight at 300 umol/kg, po after 1 hr; assay type: ADME, organism-based; settings: in vivo; in short: as §2
[38] = system: Rattus norvegicus; assay: Iron-clearing efficiency in non-iron-overloaded Sprague-Dawley rat bile assessed as iron excretion at 50 umol/kg, po; assay type: functional; in short: as §4
[39] = system: Plasma; assay: Biodistribution in Sprague-Dawley rat plasma at 300 umol/kg, po after 4 hrs; assay type: ADME, organism-based; settings: in vivo; in short: as §2
[40] = system: Heart; assay: Biodistribution in Sprague-Dawley rat heart assessed per gram tissue wet weight at 300 umol/kg, sc after 4 hrs; assay type: ADME, organism-based; settings: in vivo
[41] = system: Rattus norvegicus; assay: Toxicity in iron-overloaded Sprague-Dawley rat assessed as survival at 75 umol/kg/day, po after 28 days by non-renal perfusion protocol; assay type: organism-based; settings: in vivo, 672 h; in short: as §3
[42] = system: Kidney; assay: Biodistribution in Sprague-Dawley rat kidney assessed per gram tissue wet weight at 300 umol/kg, sc after 1 hr; assay type: ADME, organism-based; settings: in vivo
[43] = system: Pancreas; assay: Biodistribution in Sprague-Dawley rat pancreas assessed per gram tissue wet weight at 300 umol/kg, po after 4 hrs; assay type: ADME, organism-based; settings: in vivo; in short: as §2
[44] = system: Rattus norvegicus; assay: Iron-clearing efficiency in non-iron-overloaded Sprague-Dawley rat at 150 umol/kg, po after 24 hrs relative to control; assay type: functional; in short: as §4

COCCOCCOCCOc1cccc(C2=N[C@@](C)(C(=O)O)CS2)c1O [DEFERITAZOLE]
Activity [1]: Non-toxic
Drug uptake [2]: 150 nmol/g
Drug uptake [3]: 15 nmol/g
Drug uptake [4]: 24 nmol/g
Activity [5]: Non-toxic
Drug uptake [6]: 193 nmol/g
Drug uptake [7]: 13 nmol/g
Drug uptake [8]: 9 nmol/g
Activity [9]: 20.7%
Drug uptake [10]: 168 nmol/g
Drug uptake [11]: 90 nmol/g
Activity [12]: Non-toxic
Activity [13]: >95%
Activity [14]: 13.4%
Activity [15]: Non-toxic
Drug uptake [16]: 318 nmol/g
Activity [17]: 23%
Drug uptake [18]: 8 nmol/g
Drug uptake [19]: 26 nmol/g
Drug uptake [20]: 22 nmol/g
Activity [21]: 21.5%
Drug uptake [22]: 12 nmol/g
Drug uptake [23]: 151 nmol/g
Drug uptake [24]: 24 nmol/g
Drug uptake [25]: 9 nmol/g
Drug uptake [26]: 16 nmol/g
Drug uptake [27]: 145 nmol/g
Drug uptake [28]: 30 nmol/g
Drug uptake [29]: 4 nmol/g
Activity [30]: Non-toxic
Drug uptake [31]: 46 nmol/g
Drug uptake [32]: 48 nmol/g
Activity [33]: >95%
Activity [34]: Non-toxic
Drug uptake [35]: 234 nmol/g
Drug uptake [36]: 87 nmol/g
Drug uptake [37]: 9 nmol/g
Activity [38]: >95%
Drug uptake [39]: 2 nmol/g
Drug uptake [40]: 6 nmol/g
Activity [41]: Non-toxic
Drug uptake [42]: 259 nmol/g
Drug uptake [43]: 6 nmol/g
Activity [44]: 18.7%
